This note sets out measurements from ChEMBL document CHEMBL1138555, “N-acylated and N,N'-diacylated imidazolidine-2-thione derivatives and N,N'-diacylated tetrahydropyrimidine-2(1H)-thione analogues: synthesis and antiproliferative activity” (Eur J Med Chem, 2009).

Structures are written as SMILES.

The assay deals with MT4. Nature of the assay: Antiproliferative activity against human MT4 cells assessed as reduction of growth by MTT assay. The class given is functional, cell-based. The essentials:
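MT-4 lymphoblastoid T cells (ATCC) in RPMI 1640 with 10% FCS, penicillin/streptomycin, checked for mycoplasma. 1 × 10⁴ mock-infected cells per well with serial dilutions from a 100 mM DMSO stock. Incubated 4 days at 37 °C, viable cells counted by MTT. IC50 versus untreated controls by linear regression. Mean of three separate experiments.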
With `O=C(c1ccc(Cl)cc1Cl)N1CCCN(C(=O)c2ccc(Cl)cc2Cl)C1=S`, the half-maximal inhibitory concentration (IC50) (usually the midpoint of a concentration-inhibition curve) was over 100 µM.
Turning to `O=C(c1ccc(Cl)c(Cl)c1)N1CCCN(C(=O)c2ccc(Cl)c(Cl)c2)C1=S`, the IC50 is 72 µM.
As to `O=C(c1ccc(Cl)cc1)N1CCCN(C(=O)c2ccc(Cl)cc2)C1=S`, the half-inhibitory concentration (IC50) was 38 µM.
Next, `Cc1ccc(C(=O)N2CCN(C(=O)c3ccc(C)cc3)C2=S)cc1`: 35 µM; `O=C(c1ccccc1)N1CCN(C(=O)c2ccccc2)C1=S`: 94 µM; `O=CN1CCN(C(=O)c2ccccc2)C1=S`: 12 µM.
Next, `CC(C)(C)c1ccc(C(=O)N2CCN(C(=O)c3ccc(C(C)(C)C)cc3)C2=S)cc1`: over 100 µM; `O=C(c1cc(Cl)cc(Cl)c1)N1CCCN(C(=O)c2cc(Cl)cc(Cl)c2)C1=S`: 30 µM; `O=C(c1cccc(Cl)c1)N1CCN(C(=O)c2cccc(Cl)c2)C1=S`: 35 µM.
Take `O=C(c1ccccc1Cl)N1CCCN(C(=O)c2ccccc2Cl)C1=S`: the 50% inhibitory concentration (IC50) is over 100 µM.
As for `CC(C)(C)C(=O)N1CCN(C=O)C1=S`, the IC50 was found to be 43 µM.
The same measure for `O=C(c1cccs1)N1CCCN(C(=O)c2cccs2)C1=S`: over 100 µM; for `CC(C)(C)C(=O)/C(C#N)=C/N1CCN(C(=O)c2ccco2)C1=S`: 14 µM.
The same measure for `O=C(c1ccccc1)N1CCCN(C(=O)c2ccccc2)C1=S`: over 100 µM.
As to `CC(=O)N1CCN(C(C)=O)C1=S`, the IC50 is over 100 µM.
For `CC(=O)N1CCN(C=O)C1=S`, the IC50 was over 100 µM.
The same measure for `COc1ccc(C(=O)N2CCN(C(=O)c3ccc(OC)cc3)C2=S)cc1`: over 100 µM.
Next, `O=C(c1ccco1)N1CCCN(C(=O)c2ccco2)C1=S`: 36 µM; `COc1cc(C(=O)N2CCCN(C(=O)c3cc(OC)c(OC)c(OC)c3)C2=S)cc(OC)c1OC`: over 100 µM; `O=C(c1ccc(Cl)cc1)N1CCN(C(=O)c2ccc(Cl)cc2)C1=S`: 9.9 µM.
Take `O=C(c1cccc([N+](=O)[O-])c1)N1CCN(C(=O)c2cccc([N+](=O)[O-])c2)C1=S`: the half-inhibitory concentration (IC50) was over 100 µM.
Next, `CC(=O)/C(=C/N1CCN(C(=O)c2ccco2)C1=O)C(=O)c1ccccc1`: over 100 µM; `N#CC(C#N)=CN1CCN(C(=O)c2ccco2)C1=O`: over 100 µM; `Cc1ccc(C(=O)N2CCN(C=O)C2=S)cc1`: 31 µM.
`CCOC(=O)/C(=C/N1CCN(C(=O)c2ccco2)C1=O)C(=O)c1ccccc1`: the IC50 amounted to 43 µM.
The same measure for `Cc1ccccc1C(=O)N1CCN(C(=O)c2ccccc2C)C1=S`: over 100 µM; for `O=C(c1ccccc1Cl)N1CCN(C(=O)c2ccccc2Cl)C1=S`: 54 µM; for `O=CN1CCN(C(=O)/C=C/c2ccccc2)C1=S`: over 100 µM.
The same measure for `O=C(c1ccc(Cl)c([N+](=O)[O-])c1)N1CCN(C(=O)c2ccc(Cl)c([N+](=O)[O-])c2)C1=S`: 11 µM.
In the case of `O=C(c1cccc2ccccc12)N1CCN(C(=O)c2cccc3ccccc23)C1=S`, the concentration for half-maximal inhibition (IC50) was 13 µM.
As for `Cc1ccc(C(=O)N2CCCN(C(=O)c3ccc(C)cc3)C2=S)cc1`, the IC50 was over 100 µM.
